The results in this text go back to ChEMBL document CHEMBL1149910, “2-(6-aryl-3(Z)-hexen-1,5-diynyl)anilines as a new class of potent antitubulin agents” (J Med Chem, 2008).

Assay type in all cases: functional
In assay [1] the test system is K562. The assay is described as follows: Cytotoxicity against human K562 cells. In outline:
(§1)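 Tested in the NCI in vitro antitumor screening protocol across a tumor cell line panel. GI₅₀ is the concentration producing a 50% reduction in cell growth.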

The test system of assay [2] is HCT-15. The assay is described as follows: Cytotoxicity against human HCT15 cells. In outline:
as §1

The test system of assay [3] is SNB-75. The assay is described as follows: Cytotoxicity against human SNB75 cells. Particulars: read-out: pGI50 (converted). In outline: as §1
The test system of assay [4] is UACC-62. The assay is described as follows: Cytotoxicity against human UACC62 cells. Particulars: read-out: pGI50 (converted). In outline: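 NCI in vitro antitumor screening protocol; GI50 taken as the concentration giving 50% reduction in cell growth.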
Assay [5] has as its system OVCAR-3. The assay is described as follows: Cytotoxicity against human OVCAR-3 cells. In outline: as §1
For assay [6], the system named is MDA-MB-231. Description: Cytotoxicity against human MDA-MB-231 cells. In outline: as §1
Assay [7] relates to MDA-MB-435. The assay is described as follows: Cytotoxicity against human MDA-MB-435 cells. In outline: as §1
Assay [8] deals with K562. Description: Cell cycle arrest in human K562 cells assessed as accumulation at G0/G1 phase at 50 uM after 24 hrs by flow cytometry. In outline:
(§2)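 K-562 human leukemia cells were grown in RPMI 1640 with 10% fetal calf serum, glutamine and penicillin/streptomycin at 37 °C in 5% CO₂. Cells were exposed to compound at 50 µM for 24 h, then pelleted and PBS-washed. They were fixed in ice-cold ethanol for 30 min, treated with 1 mg/mL RNase A at 37 °C for 30 min, and stained with propidium iodide and Triton X-100 for 30 min at room temperature in the dark. Per-phase and sub-G1 percentages came from flow cytometry gating.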

For assay [9], the system named is K562. Description: Cell cycle arrest in human K562 cells assessed as accumulation at S phase at 50 uM after 24 hrs by flow cytometry. In outline:
as §2

Assay [10] has as its system K562. Description: Cell cycle arrest in human K562 cells assessed as accumulation at G2/M phase at 50 uM after 24 hrs by flow cytometry. In outline:
as §2

The test system of assay [11] is K562. Description: Cell cycle arrest in human K562 cells assessed as accumulation at sub-G1 phase at 50 uM after 24 hrs by flow cytometry. In outline:
as §2

The test system of assay [12] is MDA-MB-231. The assay is described as follows: Cell cycle arrest in human MDA-MB-231 cells assessed as accumulation of 2N cells at 2 uM after 24 hrs by flow cytometry.
Assay [13] relates to MDA-MB-231. Description: Cell cycle arrest in human MDA-MB-231 cells assessed as accumulation at sub-G1 phase at 2 uM after 24 hrs by flow cytometry.
The test system of assay [14] is MDA-MB-231. Description: Cell cycle arrest in human MDA-MB-231 cells assessed as accumulation of 4N cells at 2 uM after 24 hrs by flow cytometry.
Assay [15] relates to MDA-MB-231. Description: Cell cycle arrest in human MDA-MB-231 cells assessed as accumulation of >4N cells at 2 uM after 24 hrs by flow cytometry.
Assay [16] relates to MDA-MB-231. The assay is described as follows: Cell cycle arrest in human MDA-MB-231 cells assessed as accumulation of 2N cells at 2 uM after 72 hrs by flow cytometry.
The subject of assay [17] is MDA-MB-231. The assay is described as follows: Cell cycle arrest in human MDA-MB-231 cells assessed as accumulation at sub-G1 phase at 2 uM after 72 hrs by flow cytometry.
Assay [18] concerns MDA-MB-231. The assay is described as follows: Cell cycle arrest in human MDA-MB-231 cells assessed as accumulation of 4N cells at 2 uM after 72 hrs by flow cytometry.
Assay [19] has as its system MDA-MB-231. The assay is described as follows: Cell cycle arrest in human MDA-MB-231 cells assessed as accumulation of >4N cells at 2 uM after 72 hrs by flow cytometry.

As to `Nc1ccccc1C#C/C=C\C#CC#C/C=C\C#Cc1ccccc1N`, the GI50 in assay [1] is 794 nM; in assay [2] it was 3980 nM; in [3], 3160 nM; in assay [4], 2000 nM; in assay [5], 2510 nM; in assay [6], 1580 nM. The compound further gave a GI50 in assay [7] of 3160 nM. In addition, the Activity in [8] worked out at 22.8%; in [9], 25%; in [10], 52.2%; in assay [11] it was 9.19%.

As to `Nc1ccccc1C#C/C=C\C#Cc1ccccc1F`, the GI50 in assay [1] is 3160 nM; in [2] it was 5010 nM; in assay [4] it was 7940 nM; in [5], 3160 nM; in assay [6] it was 10000 nM; in assay [7], 2000 nM. For the same compound, the Activity in assay [8] came out at 22.1%; in assay [9], 40.9%; in assay [10], 37%; in assay [11] it was 11.5%.

For `Nc1ccccc1C#C/C=C\C#Cc1c(F)c(F)c(F)c(F)c1F`, the GI50 is 15800 nM in assay [1]; 15800 nM in assay [2]; 39800 nM in [3]; 12600 nM in assay [4]; 15800 nM in [5]; 2510 nM in [6]. In addition, the GI50 in [7] was 15800 nM. The Activity in assay [8] is on record as 43.6%; in assay [9] it was 38.5%; in assay [10] it was 17.9%; in assay [11], 27.34%.

As for `COc1ccc(/C=C\c2cc(OC)c(OC)c(OC)c2)cc1O` [COMBRETASTATIN A4], the GI50 is 31.6 nM in assay [1]; 31.6 nM in assay [2]; 794 nM in assay [3]; 10 nM in assay [4]; 39.8 nM in assay [5]; 10 nM in assay [6]. Also, the GI50 in assay [7] was 31.6 nM.

For `COc1cc2c(c(OC)c1OC)-c1ccc(OC)c(=O)cc1[C@@H](NC(C)=O)CC2` [COLCHICINE], the GI50 in assay [1] was 12.6 nM; in assay [2], 126 nM; in assay [3] it was 25.1 nM; in assay [4], 25.1 nM; in assay [5] it was 15.8 nM; in assay [6], 316 nM. In [7], this compound gave a GI50 of 10 nM. The Activity in assay [12] came to 10.2%; in [13], 23.3%; in assay [14] it was 55.2%; in assay [15], 11.3%; in assay [16], 6.9%; in [17] it was 60%. In addition, the Activity in assay [18] amounted to 21.6%; in assay [19] it was 11.5%.

For the compound `Nc1ccccc1C#C/C=C\C#Cc1ccccc1OC(F)(F)F`, the GI50 in assay [1] was 2510 nM; in assay [2], 3980 nM; in assay [3] it was 2510 nM; in assay [4], 6310 nM; in [5] it was 3980 nM; in assay [6], 5010 nM. In assay [7], this compound showed a GI50 of 1260 nM. For the same compound, the Activity was found to be 4.5% in assay [8], 24.1% in assay [9], 71.4% in [10] and 30.55% in [11].

For the compound `Nc1ccccc1C#C/C=C\C#Cc1ccccc1[N+](=O)[O-]`, the GI50 in assay [1] is 501 nM; in assay [2], 794 nM; in [3], 12600 nM; in assay [4] it was 2000 nM; in [5] it was 3980 nM; in assay [6], 398 nM. The compound also gave a GI50 in assay [7] of 398 nM. Also, the Activity in assay [8] came to 42.7%; in [9], 41%; in [10], 16.3%; in assay [11] it was 11.13%.

Take `Nc1ccccc1C#C/C=C\C#Cc1ccc([N+](=O)[O-])cc1`: the Activity was 35% in assay [8], 46.2% in [9], 18.8% in assay [10] and 15.78% in assay [11].

Take `CCOC(=O)c1ccccc1C#C/C=C\C#Cc1ccccc1N`: the Activity in [8] was 5.9%; in assay [9] it was 12.7%; in assay [10] it was 81.4%; in [11] it was 28.68%.

With `Nc1ccccc1C#C/C=C\C#Cc1ccc(F)cc1F`, the GI50 is 5010 nM in assay [1]; 12600 nM in [2]; 15800 nM in assay [4]; 6310 nM in assay [5]; 15800 nM in assay [6]; 2510 nM in assay [7]. Further, the Activity in assay [8] is on record as 32.5%; in assay [9], 33.1%; in [10] it was 34.4%; in assay [11], 10.04%.
